We go through nine compounds from publication PMC9305987 (Nature cell biology, 2022).

Read-outs that look alike come from different tables or passages of the source.

Data set [1] has as its target recombinant human TET2^CD (Homo sapiens, UniProt Q6N021). As to the kind of experiment: Saturation transfer difference. The format is binding. The essentials: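 Spectra were run at 25°C, 700 MHz, cryoprobe, carrier on water. A 3-s saturation used a 50-ms EBurp2 pulse (0.75 ppm bandwidth) centred at 0.8 ppm for difference or −40 ppm for reference spectra.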
A further data set concerns Irg1-KO RAW264.7 cells. As to the kind of experiment: SDH inhibition, succinate and 5hmC in LPS-stimulated Irg1-KO macrophages. The format is cell-based, mouse. The settings on record: 3-NPA 1 mM, LPS-stimulated Irg1-KO RAW264.7.
Data set [2] deals with HEK293T cells overexpressing mTET2^CD. As to the kind of experiment: Global 5hmC by immunofluorescence in TET2-overexpressing cells. The settings on record: for Effect on 5hmC: HEK293T overexpressing mTET2^CD. The format is cell-based. The essentials: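 TET2-overexpressing HEK293T cells were treated with OI alone or with rising amounts of dimethyl-α-KG. 5hmC immunofluorescence: Triton X-100 permeabilization, 2 N HCl denaturation for 30 min, Tris pH 8.5 neutralization, BSA block, anti-5hmC overnight at 4°C, fluorescent secondary, DAPI counterstain. Two independent experiments.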

Data set [3] concerns RAW264.7 mouse macrophages. As to the kind of experiment: Intracellular ITA accumulation by LC-MS/MS. The format is cell-based. The settings on record: RAW264.7, dose-dependent.
Data set [4] concerns HEK293T cells overexpressing TET3. As to the kind of experiment: Global 5hmC by dot-blot and LC-MS/MS in TET3-overexpressing cells. The format is cell-based. The essentials: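 For dot-blot, genomic DNA was spotted on nitrocellulose, UV-crosslinked for 20 min, blocked in 5% milk, probed with anti-5hmC overnight at 4°C and HRP secondary, then scanned. Global 5hmC was also measured by LC-MS/MS, mean with S.D. of 3 independent experiments.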

In data set [5] the test system is TET2-overexpressing HEK293T cells. As to the kind of experiment: Global histone methylation markers by western blot. The format is cell-based.
Data set [6] has as its system bone marrow-derived macrophages (BMDMs). As to the kind of experiment: Global 5hmC quantification by LC-MS/MS in BMDMs. The format is cell-based, mouse. The note with it: 0.5 mM OI or increased concentrations of ITA, 8 hours; for Reduction of global 5hmC: Tet2^+/+ BMDMs; for Effect on global 5hmC: Tet2^−/− BMDMs.
Another data set concerns Tet2^+/+ BMDMs. As to the kind of experiment: 5hmC mapping by hMeDIP-seq in BMDMs. The format is cell-based, mouse. The settings on record: 0.5 mM OI, 8 hours.
In data set [7] the test system is RAW264.7 cells. As to the kind of experiment: qRT-PCR of LPS-induced genes. The format is cell-based, mouse. The essentials: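 Alternatively, cells got LPS for 2 h, then OI for 2 h, or LPS plus dimethyl-α-KG (0.5, 1, 2 mM). mRNA was measured by qRT-PCR with β-actin as housekeeping control. Nfkbiz data are means with S.D. of 3 independent experiments.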
For another data set, the target named is T1, mTET2^CD (Mus musculus, UniProt Q4JK59).
T1 sequence (Q4JK59 1042-1912 limits assumed): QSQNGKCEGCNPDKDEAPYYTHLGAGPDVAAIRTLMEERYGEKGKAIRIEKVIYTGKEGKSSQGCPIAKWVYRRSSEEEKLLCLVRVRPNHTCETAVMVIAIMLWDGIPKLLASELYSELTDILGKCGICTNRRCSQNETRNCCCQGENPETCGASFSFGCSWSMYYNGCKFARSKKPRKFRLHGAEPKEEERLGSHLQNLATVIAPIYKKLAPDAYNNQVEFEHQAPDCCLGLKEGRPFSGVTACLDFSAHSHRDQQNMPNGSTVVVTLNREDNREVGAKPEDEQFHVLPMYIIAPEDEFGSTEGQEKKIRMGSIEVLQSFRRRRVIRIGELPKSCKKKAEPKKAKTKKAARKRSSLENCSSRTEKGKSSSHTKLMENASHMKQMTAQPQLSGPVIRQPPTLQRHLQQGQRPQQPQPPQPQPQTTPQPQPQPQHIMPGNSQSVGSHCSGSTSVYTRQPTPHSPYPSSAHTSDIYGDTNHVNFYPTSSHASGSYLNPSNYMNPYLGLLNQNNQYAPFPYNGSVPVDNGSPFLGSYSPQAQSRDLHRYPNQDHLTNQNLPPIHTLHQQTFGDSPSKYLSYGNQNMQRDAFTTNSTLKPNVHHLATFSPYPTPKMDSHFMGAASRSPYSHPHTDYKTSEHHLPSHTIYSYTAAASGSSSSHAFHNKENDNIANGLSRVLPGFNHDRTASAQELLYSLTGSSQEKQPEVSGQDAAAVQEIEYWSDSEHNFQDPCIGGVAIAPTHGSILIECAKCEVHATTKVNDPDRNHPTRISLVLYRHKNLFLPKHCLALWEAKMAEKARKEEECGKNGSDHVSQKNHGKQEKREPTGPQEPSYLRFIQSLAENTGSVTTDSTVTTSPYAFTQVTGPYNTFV
The format is biochemical. The settings on record: for Inhibition of mTET2^CD activity in presence of excess α-KG: fixed concentration of inhibitor, variable α-KG.

The test system of data set [8] is TET2^CD mutant, i.e. R1896M or S1898F. As to the kind of experiment: STD NMR binding to TET2^CD mutants. Further details: species or system human.
For another data set, the system named is peritoneal leukocytes. As to the kind of experiment: Genomic 5hmC and 5mC in peritoneal leukocytes after i.p. ITA, LC-MS/MS. The format is in vivo, mouse. The note with it: 50 mg/kg ITA i.p. prior to LPS 25 mg/kg.
Another data set has as its system LPS-induced sepsis. As to the kind of experiment: Mouse model of LPS-induced sepsis. The format is in vivo. The settings on record: Tet2^−/− mice.
Data set [9] deals with RAW264.7 cells. As to the kind of experiment: Genomic 5hmC by IF staining in LPS-treated macrophages. The format is cell-based, mouse. The settings on record: LPS 12 hours then 1 mM for 12 hours. A digest of the protocol:
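RAW264.7 cells (DMEM, 10% FBS) were challenged with LPS for 12 h, then given dimethyl-α-KG (1 mM) for 12 h. Cells were permeabilized with 0.3% Triton X-100 for 15 min, DNA denatured with 2 N HCl for 30 min, and neutralized with 100 mM Tris-HCl pH 8.5. Staining used 3% BSA block, anti-5hmC at 4°C overnight, Alexa Fluor 594 secondary for 1 h, and DAPI, then fluorescence microscopy.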

`NC(=O)CC[C@H](N)C(=O)O` [glutamine]: the “Binding to recombinant human TET2^CD (STD NMR)” value in data set [1] is “not”.

`O=C(O)CC[N+](=O)[O-]` [3-NPA, 3-nitropropionic acid]: in the data set with Irg1-KO RAW264.7 cells, the “Effect on global 5hmC” value is listed as “little effect” and the “Intracellular accumulation of succinate” value is not above 1.5 mM.

For the compound `CCCCCCCCOC(=O)[C@@H](O)CCC(=O)O` [Octyl-L-2HG], the “Effect on 5hmC” value in data set [2] is recorded as “dose-dependently reduced 5hmC”.

As to `C=C(CC(=O)OCCCCCCCC)C(=O)O` [OI, octyl-ITA], the “Time to intracellular accumulation of ITA” value in data set [3] was less than 30 s. The “Effect on 5hmC” value in [2] is recorded as “dose-dependently reduced 5hmC”. The “Effect on global 5hmC” value in data set [4] is on record as “decreased global 5hmC”. For the same compound, the “Effect on global histone methylation” value in [5] is reported as “no detectable effect”. In data set [6], the “Reduction of global 5hmC” value was not above 95% and the “Effect on global 5hmC” value was “little effect”. For the same compound, the “5hmC by hMeDIP-seq” value in the data set on Tet2^+/+ BMDMs was “decreased 5hmC at both promoters and intragenic regions”. Moreover, the “Nfkbiz mRNA expression” value with RAW264.7 cells [7] (LPS-stimulated Tet2-KO cells) was “failed to affect”. Moreover, in the data set on RAW264.7 cells [7] (Tet2-WT, LPS 2 hours then OI 2 hours), the “LPS-induced mRNA expression of Nfkbiz, Il-6, Cxcl9/10/11” value is listed as “hindered”.

Regarding `C=C(CC(=O)O)C(=O)O` [ITA, itaconic acid], on mTET2^CD, the midpoint of inhibition, the IC50, lay at 171 µM and the “Inhibition of mTET2^CD activity in presence of excess α-KG” value was “overcome dose-dependently by excess α-KG”. Also, the “Binding to recombinant human TET2^CD (STD NMR)” value in [1] was “bound directly”. For the same compound, in [1] (competition with α-KG), the “ITA-TET2^CD binding in presence of α-KG (STD NMR)” value is given as “blocked by α-KG”. For the same compound, the “Binding to TET2^CD mutants R1896M or S1898F (STD NMR)” value in data set [8] was “abolish the binding”. In [3], the “Time to intracellular accumulation of ITA” value is less than 30 s. Also, the “Effect on global 5hmC” value in data set [4] is reported as “decreased global 5hmC”. In [6], the “Reduction of global 5hmC” value is not above 95% and the “Effect on global 5hmC” value is “little effect”. In addition, in the data set on RAW264.7 cells [7] (unmodified ITA 3 mM, Tet2-WT vs Tet2-KO), the “Suppression of LPS-induced chemokine and cytokine genes upon Tet2 deletion” value was “completely abolished by Tet2 deletion”. The “5mC in peritoneal leukocytes” value in the data set with peritoneal leukocytes was “unaffected”. Also, in the data set on peritoneal leukocytes (2 hours post LPS), the “Reduction of 5hmC in peritoneal leukocytes” value is not above 36%. Also, the “Anti-inflammatory and protective effects” value in the data set with LPS-induced sepsis is recorded as “not observed”.

As for `O=C(O)/C=C/C(=O)O` [fumarate], at mTET2^CD (read-out: IC50 toward mTET2^CD catalytic activity, 0.1 mM α-KG, 37°C 30 min), the IC50 was more than 5000 µM.

Take `O=C(O)CC[C@H](O)C(=O)O` [L-2-HG]: at mTET2^CD, the “Inhibition of mTET2^CD activity in presence of excess α-KG” value is “overcome dose-dependently by excess α-KG”.

In the case of `COC(=O)CCC(=O)C(=O)OC` [dimethyl-α-KG], the “Effect on OI-induced 5hmC reduction” value in data set [2] (increasing amount, together with OI) is “reversed”. For the same compound, the “Effect on 5hmC in LPS-treated cells” value in the data set with RAW264.7 cells [9] was “restored 5hmC”. For the same compound, the “Nfkbiz mRNA” value in the data set with RAW264.7 cells [7] (LPS-stimulated Tet2-WT but not Tet2-KO cells) was “further increase”.

With α-ketoglutarate [α-KG], in [8] (R1896M mutation, not S1898F), the “Binding to TET2^CD R1896M mutant (STD NMR)” value is listed as “weakens the binding”.
